ChEMBL document CHEMBL4152306, “Synthesis and biological evaluation of new coumarins bearing 2,4-diaminothiazole-5-carbonyl moiety” (Eur J Med Chem, 2018)
In brackets after ≈: the same amount, converted by molar mass.

Experiments:
MCF7 [1] = test: Cytotoxicity against human MCF7 cells assessed as inhibition of cell proliferation after 48 hrs by MTT assay; type: functional, cell-based; conditions: MCF7, 48 h
How it was run: (§1)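 Cells seeded at 8 × 10³ per well in complete medium, incubated overnight at 37°C, 5% CO2, then exposed to a range of compound concentrations (DMSO solutions; 0.1% DMSO negative control, etoposide positive control) for 48 h at 37°C. Viability by MTT, absorbance 570 nm. IC50 from dose-response curves, mean ± SE of at least three independent experiments.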

HepG2 = test: Cytotoxicity against human HepG2 cells assessed as inhibition of cell proliferation after 48 hrs by MTT assay; type: functional, cell-based; conditions: HepG2, 48 h; how it was run: as §1
SW480 = test: Cytotoxicity against human SW480 cells assessed as inhibition of cell proliferation after 48 hrs by MTT assay; type: functional, cell-based; conditions: SW480, 48 h; how it was run: as §1
[2] = Antioxidant activity assessed as ferric ion reduction by measuring FeSO4 equivalents reducing Fe3+-TPTZ to Fe2+-TPTZ at 5 ug/ml after 25 mins by FRAP assay; type: functional
How it was run: (§2)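 FRAP reagent: 10 mM TPTZ in 40 mM HCl, 20 mM FeCl3·6H2O and 300 mM acetate buffer pH 3.6 (1:1:10). 20 µl sample (tested 5 to 100 µg/ml) mixed with 150 µl reagent, incubated 37°C for 25 min, absorbance at 593 nm. Values as µM FeSO4·7H2O equivalents from calibration curve; ascorbic acid as standard.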

[3] = Antioxidant activity assessed as ferric ion reduction by measuring FeSO4 equivalents reducing Fe3+-TPTZ to Fe2+-TPTZ at 10 ug/ml after 25 mins by FRAP assay; type: functional; how it was run: as §2
[4] = Antioxidant activity assessed as ferric ion reduction by measuring FeSO4 equivalents reducing Fe3+-TPTZ to Fe2+-TPTZ at 20 ug/ml after 25 mins by FRAP assay; type: functional; how it was run: as §2
[5] = Antioxidant activity assessed as ferric ion reduction by measuring FeSO4 equivalents reducing Fe3+-TPTZ to Fe2+-TPTZ at 40 ug/ml after 25 mins by FRAP assay; type: functional; how it was run: as §2
[6] = Antioxidant activity assessed as ferric ion reduction by measuring FeSO4 equivalents reducing Fe3+-TPTZ to Fe2+-TPTZ at 80 ug/ml after 25 mins by FRAP assay; type: functional; how it was run: as §2
[7] = Antioxidant activity assessed as ferric ion reduction by measuring FeSO4 equivalents reducing Fe3+-TPTZ to Fe2+-TPTZ at 100 ug/ml after 25 mins by FRAP assay; type: functional; how it was run: as §2
[8] = Antioxidant activity assessed as DPPH radical scavenging activity incubated for 30 mins under dark condition by spectrophotometric method; type: functional
How it was run: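 Test compounds dissolved in DMSO; 20 µl sample mixed with 250 µl DPPH in methanol (working solution diluted from 0.5 mM methanolic stock to absorbance […] at 517 nm). Kept 30 min at room temperature in dark, absorbance read at 517 nm against compound-free control; ascorbic acid standard. Triplicates; % inhibition from control vs sample absorbance; IC50 reported.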

MCF7 [9] = test: Induction of apoptosis in human MCF7 cells after 48 hrs by Annexin-V-FITC/propidium iodide staining based flow cytometry; type: functional, cell-based
How it was run: (§3)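 MCF-7 cells seeded in 6-well plates, incubated overnight at 37 °C, 5% CO2, treated 48 h; untreated cells as negative control, etoposide as standard. Cells trypsinized, PBS-washed twice, pelleted at 1200 rpm, resuspended in 500 µl binding buffer with 5 µl each Annexin V-FITC and PI, 5–15 min at room temperature in dark, then flow cytometry.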

MCF7 [10] = test: Induction of apoptosis in human MCF7 cells assessed as live cells at IC50 after 48 hrs by Annexin-V-FITC/propidium iodide staining based flow cytometry (reference value: 70.5%); type: functional; how it was run: as §3
MCF7 [11] = test: Induction of apoptosis in human MCF7 cells assessed as early apoptotic cells at IC50 after 48 hrs by Annexin-V-FITC/propidium iodide staining based flow cytometry (reference value: 8.16%); type: functional; how it was run: as §3
MCF7 [12] = test: Induction of apoptosis in human MCF7 cells assessed as late apoptotic cells at IC50 after 48 hrs by Annexin-V-FITC/propidium iodide staining based flow cytometry (reference value: 15.6%); type: functional; how it was run: as §3
MCF7 [13] = test: Induction of apoptosis in human MCF7 cells assessed as necrotic cells at IC50 after 48 hrs by Annexin-V-FITC/propidium iodide staining based flow cytometry (reference value: 5.79%); type: functional; how it was run: as §3
MCF7 [14] = test: Induction of apoptosis in human MCF7 cells assessed as live cells at 7.5 ug/ml after 48 hrs by Annexin-V-FITC/propidium iodide staining based flow cytometry (reference value: 70.5%); type: functional; how it was run: as §3
MCF7 [15] = test: Induction of apoptosis in human MCF7 cells assessed as early apoptotic cells at 7.5 ug/ml after 48 hrs by Annexin-V-FITC/propidium iodide staining based flow cytometry (reference value: 8.16%); type: functional; how it was run: as §3
MCF7 [16] = test: Induction of apoptosis in human MCF7 cells assessed as late apoptotic cells at 7.5 ug/ml after 48 hrs by Annexin-V-FITC/propidium iodide staining based flow cytometry (reference value: 15.6%); type: functional; how it was run: as §3
MCF7 [17] = test: Induction of apoptosis in human MCF7 cells assessed as necrotic cells at 7.5 ug/ml after 48 hrs by Annexin-V-FITC/propidium iodide staining based flow cytometry (reference value: 5.79%); type: functional; how it was run: as §3
MCF7 [18] = test: Induction of apoptosis in human MCF7 cells assessed as live cells at 11.2 ug/ml after 48 hrs by Annexin-V-FITC/propidium iodide staining based flow cytometry (reference value: 70.5%); type: functional; how it was run: as §3
MCF7 [19] = test: Induction of apoptosis in human MCF7 cells assessed as early apoptotic cells at 11.2 ug/ml after 48 hrs by Annexin-V-FITC/propidium iodide staining based flow cytometry (reference value: 8.16%); type: functional; how it was run: as §3
MCF7 [20] = test: Induction of apoptosis in human MCF7 cells assessed as late apoptotic cells at 11.2 ug/ml after 48 hrs by Annexin-V-FITC/propidium iodide staining based flow cytometry (reference value: 15.6%); type: functional; how it was run: as §3
MCF7 [21] = test: Induction of apoptosis in human MCF7 cells assessed as necrotic cells at 11.2 ug/ml after 48 hrs by Annexin-V-FITC/propidium iodide staining based flow cytometry (reference value: 5.79%); type: functional; how it was run: as §3
MCF7 [22] = test: Cell cycle arrest in human MCF7 cells assessed as accumulation at G2 phase at 7.5 ug/ml after 48 hrs by propidium iodide staining based flow cytometry (reference value: 13.24%); type: functional
MCF7 [23] = test: Cell cycle arrest in human MCF7 cells assessed as accumulation at S phase at 7.5 ug/ml after 48 hrs by propidium iodide staining based flow cytometry (reference value: 26.04%); type: functional
MCF7 [24] = test: Cell cycle arrest in human MCF7 cells assessed as accumulation at G1 phase at 7.5 ug/ml after 48 hrs by propidium iodide staining based flow cytometry (reference value: 68.58%); type: functional
MCF7 [25] = test: Cell cycle arrest in human MCF7 cells assessed as accumulation at G2 phase at 11.2 ug/ml after 48 hrs by propidium iodide staining based flow cytometry (reference value: 13.24%); type: functional
MCF7 [26] = test: Cell cycle arrest in human MCF7 cells assessed as accumulation at S phase at 11.2 ug/ml after 48 hrs by propidium iodide staining based flow cytometry (reference value: 26.04%); type: functional
MCF7 [27] = test: Cell cycle arrest in human MCF7 cells assessed as accumulation at G1 phase at 11.2 ug/ml after 48 hrs by propidium iodide staining based flow cytometry (reference value: 68.58%); type: functional

IC50 [8] [mg/L]	Compound	IC50 (MCF7 [1]) [mg/L]	IC50 (HepG2) [mg/L]	IC50 (SW480) [mg/L]	Activity [2] [µMequiv]	Activity [3] [µMequiv]	Activity [4] [µMequiv]	Activity [5] [µMequiv]	Activity [6] [µMequiv]	Activity [7] [µMequiv]	other results
27.7 (≈ 61.2 µM)	Nc1nc(N2CCSCC2)sc1C(=O)c1cc2cc(Br)ccc2oc1=O	12.5 (≈ 27.6 µM)	29.7 (≈ 65.7 µM)	44.5 (≈ 98.4 µM)	57	70.5	78.5	94.3	164	171	–
34.6 (≈ 79.3 µM)	Nc1nc(N2CCOCC2)sc1C(=O)c1cc2cc(Br)ccc2oc1=O	14.6 (≈ 33.5 µM)	19.3 (≈ 44.2 µM)	48.7 (≈ 112 µM)	76.5	84.3	110	162	212	248	–
25.8 (≈ 72.2 µM)	Nc1nc(N2CCOCC2)sc1C(=O)c1cc2ccccc2oc1=O	9.8 (≈ 27.4 µM)	34.8 (≈ 97.4 µM)	20.5 (≈ 57.4 µM)	111	142	205	345	384	605	–

Continued, compound first:

Compound	IC50 [8] [mg/L]	IC50 (MCF7 [1]) [mg/L]	IC50 (HepG2) [mg/L]	IC50 (SW480) [mg/L]	Activity [2] [µMequiv]	Activity [3] [µMequiv]	Activity [4] [µMequiv]	Activity [5] [µMequiv]	Activity [6] [µMequiv]	Activity [7] [µMequiv]	other results
Nc1nc(N2CCN(Cc3ccccc3)CC2)sc1C(=O)c1cc2ccccc2oc1=O	31.7 (≈ 71 µM)	11.6 (≈ 26 µM)	32 (≈ 71.7 µM)	23.4 (≈ 52.4 µM)	88.5	134	198	226	229	444	–
O=C1O[C@H]([C@@H](O)CO)C(O)=C1O [ASCORBIC ACID]	9.6 (≈ 54.5 µM)	–	–	–	74.9	124	216	310	397	484	–
COc1cc([C@@H]2c3cc4c(cc3[C@@H](O[C@@H]3O[C@@H]5CO[C@@H](C)O[C@H]5[C@H](O)[C@H]3O)[C@H]3COC(=O)[C@H]23)OCO4)cc(OC)c1O [ETOPOSIDE]	–	3.1 (≈ 5.27 µM)	6.2 (≈ 10.5 µM)	7.7 (≈ 13.1 µM)	–	–	–	–	–	–	–
Nc1nc(N2CCSCC2)sc1C(=O)c1cc2ccccc2oc1=O	23.9 (≈ 64 µM)	7.5 (≈ 20.1 µM)	16.9 (≈ 45.3 µM)	13 (≈ 34.8 µM)	76.3	86.3	148	266	455	564	Activity (MCF7 [9]): Dose-dependent effect; Activity (MCF7 [10]): 54.1%; Activity (MCF7 [11]): 4.65%; Activity (MCF7 [12]): 19.2%; Activity (MCF7 [13]): 18.3%; Activity (MCF7 [14]): 51.5%; Activity (MCF7 [15]): 5.15%; Activity (MCF7 [16]): 19.2%; Activity (MCF7 [17]): 24.2%; Activity (MCF7 [18]): 39.2%; Activity (MCF7 [19]): 5.9%; Activity (MCF7 [20]): 41.7%; Activity (MCF7 [21]): 13.2%; Activity (MCF7 [22]): 8.28%; Activity (MCF7 [23]): 16.79%; Activity (MCF7 [24]): 83.98%; Activity (MCF7 [25]): 6.44%; Activity (MCF7 [26]): 9.08%; Activity (MCF7 [27]): 89.83%
